Experiments:
[1] = molecular target: 72 kDa type IV collagenase (Homo sapiens, UniProt P08253); experiment: Inhibition of MMP2
[2] = molecular target: Matrix metalloproteinase-9 (Homo sapiens, UniProt P14780); experiment: Inhibition of MMP9
[3] = molecular target: Disintegrin and metalloproteinase domain-containing protein 17 (Sus scrofa, UniProt O77636); experiment: Inhibition of semi purified pig TACE
[4] = system: Blood; experiment: Reduction of LPS-induced TNFalpha in human whole blood; assay type: functional, tissue-based
How it was run: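 LPS-induced TNF-α production in human whole blood; suppression of TNF-α measured.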

[5] = molecular target: T1, Interstitial collagenase (Homo sapiens, UniProt P03956); experiment: Inhibition of MMP1
T1 sequence (P03956 whole entry): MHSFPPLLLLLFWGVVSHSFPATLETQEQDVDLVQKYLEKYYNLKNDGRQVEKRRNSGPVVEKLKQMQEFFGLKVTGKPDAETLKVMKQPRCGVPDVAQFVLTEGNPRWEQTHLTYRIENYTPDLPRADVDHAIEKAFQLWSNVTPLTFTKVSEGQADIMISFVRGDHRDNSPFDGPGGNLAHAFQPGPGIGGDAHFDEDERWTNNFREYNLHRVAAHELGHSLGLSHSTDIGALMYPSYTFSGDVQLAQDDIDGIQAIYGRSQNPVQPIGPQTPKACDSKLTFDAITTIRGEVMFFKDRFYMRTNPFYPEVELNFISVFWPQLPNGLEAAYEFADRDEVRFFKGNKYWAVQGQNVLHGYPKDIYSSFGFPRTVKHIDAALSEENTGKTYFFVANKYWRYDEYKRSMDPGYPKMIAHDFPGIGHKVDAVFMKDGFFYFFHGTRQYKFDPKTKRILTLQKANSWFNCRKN

[6] = Apparent permeability across human Caco-2 cells; assay type: ADME, cell-based
How it was run: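 Apparent permeability measured across Caco-2 cell monolayers in the apical-to-basolateral (A→B) direction.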

[7] = Clearance in Sprague-Dawley rat at 5.0 mg/kg, iv; assay type: ADME, organism-based; design: dose 5 mg/kg, route intravenous; conditions: in vivo
How it was run: (§1)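 Discrete or cassette (n-in-1) dosing, given intravenously and orally. Sprague–Dawley rats received 5.0 mg/kg iv and 8.0 mg/kg po; beagle dogs received 2.0 mg/kg iv and 8.0 mg/kg po. Three animals per dosing group; averaged values reported. AUC is reported in nM h.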

[8] = Oral bioavailability in Sprague-Dawley rat at 8.0 mg/kg; assay type: ADME, organism-based; conditions: in vivo; how it was run: as §1
[9] = molecular target: Matrix metalloproteinase-16 (Homo sapiens, UniProt P51512); experiment: Inhibition of MMP16
[10] = molecular target: Stromelysin-2 (Homo sapiens, UniProt P09238); experiment: Inhibition of MMP10
How it was run: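 MMP Ki values come from a single determination.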

[11] = molecular target: Stromelysin-1 (Homo sapiens, UniProt P08254); experiment: Inhibition of MMP3
[12] = molecular target: Matrix metalloproteinase-14 (Homo sapiens, UniProt P50281); experiment: Inhibition of MMP14
[13] = molecular target: T2, Matrilysin (Homo sapiens, UniProt P09237); experiment: Inhibition of MMP7
T2 sequence (P09237 whole entry): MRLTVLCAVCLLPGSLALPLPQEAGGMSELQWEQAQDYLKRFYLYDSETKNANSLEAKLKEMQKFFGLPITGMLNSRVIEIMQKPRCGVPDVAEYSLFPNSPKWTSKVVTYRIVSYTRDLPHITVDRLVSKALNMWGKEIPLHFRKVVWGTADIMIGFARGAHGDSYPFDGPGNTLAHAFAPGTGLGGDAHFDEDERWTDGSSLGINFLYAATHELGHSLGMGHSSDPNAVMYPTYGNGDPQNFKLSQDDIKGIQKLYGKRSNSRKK

[14] = molecular target: Collagenase 3 (Homo sapiens, UniProt P45452); experiment: Inhibition of MMP13
[15] = molecular target: Matrix metalloproteinase-15 (Homo sapiens, UniProt P51511); experiment: Inhibition of MMP15
How it was run: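 Ki values against each MMP, each from a single determination.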

[16] = molecular target: Neutrophil collagenase (Homo sapiens, UniProt P22894); experiment: Inhibition of MMP8
Chain of Neutrophil collagenase (P22894 whole entry): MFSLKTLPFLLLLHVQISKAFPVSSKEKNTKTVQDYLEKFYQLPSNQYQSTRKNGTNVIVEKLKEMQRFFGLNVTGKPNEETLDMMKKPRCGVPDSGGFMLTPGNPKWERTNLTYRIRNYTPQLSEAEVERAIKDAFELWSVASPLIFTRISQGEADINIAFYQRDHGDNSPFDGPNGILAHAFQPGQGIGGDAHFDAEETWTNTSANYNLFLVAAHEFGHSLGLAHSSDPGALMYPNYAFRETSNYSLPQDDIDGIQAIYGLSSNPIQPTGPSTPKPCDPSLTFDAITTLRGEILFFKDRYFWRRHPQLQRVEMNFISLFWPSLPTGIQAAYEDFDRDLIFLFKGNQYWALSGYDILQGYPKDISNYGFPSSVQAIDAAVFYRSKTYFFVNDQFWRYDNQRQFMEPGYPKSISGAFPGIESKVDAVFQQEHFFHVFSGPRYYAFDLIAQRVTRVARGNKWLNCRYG

Chain of 72 kDa type IV collagenase (P08253 whole entry): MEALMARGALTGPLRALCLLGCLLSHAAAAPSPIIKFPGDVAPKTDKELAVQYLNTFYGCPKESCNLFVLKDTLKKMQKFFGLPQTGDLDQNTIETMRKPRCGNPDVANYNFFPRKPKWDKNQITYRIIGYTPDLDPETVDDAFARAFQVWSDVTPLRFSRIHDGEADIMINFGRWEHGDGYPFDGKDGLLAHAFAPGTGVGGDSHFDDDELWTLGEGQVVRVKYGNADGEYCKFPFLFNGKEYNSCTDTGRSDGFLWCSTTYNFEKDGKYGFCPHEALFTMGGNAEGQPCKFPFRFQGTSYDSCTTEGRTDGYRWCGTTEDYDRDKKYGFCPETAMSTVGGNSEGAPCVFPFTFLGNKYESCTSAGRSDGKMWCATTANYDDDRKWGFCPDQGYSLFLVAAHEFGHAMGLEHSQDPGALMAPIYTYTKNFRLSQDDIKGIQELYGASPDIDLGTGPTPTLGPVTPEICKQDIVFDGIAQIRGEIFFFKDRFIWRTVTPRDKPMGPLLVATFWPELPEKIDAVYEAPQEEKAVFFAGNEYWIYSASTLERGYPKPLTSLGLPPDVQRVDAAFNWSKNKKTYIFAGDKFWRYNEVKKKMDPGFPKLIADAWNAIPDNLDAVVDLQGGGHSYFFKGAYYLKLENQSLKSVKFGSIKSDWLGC
Chain of Matrix metalloproteinase-9 (P14780 whole entry, the tested form may be a part): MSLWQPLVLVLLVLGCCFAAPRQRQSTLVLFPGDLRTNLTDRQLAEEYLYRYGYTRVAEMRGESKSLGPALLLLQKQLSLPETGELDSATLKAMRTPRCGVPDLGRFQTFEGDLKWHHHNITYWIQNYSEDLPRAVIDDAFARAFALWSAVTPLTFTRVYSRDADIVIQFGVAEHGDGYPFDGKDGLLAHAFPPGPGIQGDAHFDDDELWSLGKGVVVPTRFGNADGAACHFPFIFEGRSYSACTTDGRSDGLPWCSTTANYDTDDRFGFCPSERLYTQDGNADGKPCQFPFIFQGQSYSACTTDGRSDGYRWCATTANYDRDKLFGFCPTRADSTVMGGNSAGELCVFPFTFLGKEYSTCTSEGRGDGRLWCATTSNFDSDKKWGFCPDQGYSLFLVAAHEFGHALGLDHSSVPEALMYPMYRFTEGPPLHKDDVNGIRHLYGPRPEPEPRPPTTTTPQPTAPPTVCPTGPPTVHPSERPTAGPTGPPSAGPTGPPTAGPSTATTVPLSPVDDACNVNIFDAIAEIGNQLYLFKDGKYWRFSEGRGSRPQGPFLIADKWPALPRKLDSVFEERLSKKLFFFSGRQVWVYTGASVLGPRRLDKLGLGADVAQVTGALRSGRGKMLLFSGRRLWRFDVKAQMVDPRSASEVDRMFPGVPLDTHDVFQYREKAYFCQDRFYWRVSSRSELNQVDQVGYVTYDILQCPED
Chain of Stromelysin-1 (P08254 whole entry): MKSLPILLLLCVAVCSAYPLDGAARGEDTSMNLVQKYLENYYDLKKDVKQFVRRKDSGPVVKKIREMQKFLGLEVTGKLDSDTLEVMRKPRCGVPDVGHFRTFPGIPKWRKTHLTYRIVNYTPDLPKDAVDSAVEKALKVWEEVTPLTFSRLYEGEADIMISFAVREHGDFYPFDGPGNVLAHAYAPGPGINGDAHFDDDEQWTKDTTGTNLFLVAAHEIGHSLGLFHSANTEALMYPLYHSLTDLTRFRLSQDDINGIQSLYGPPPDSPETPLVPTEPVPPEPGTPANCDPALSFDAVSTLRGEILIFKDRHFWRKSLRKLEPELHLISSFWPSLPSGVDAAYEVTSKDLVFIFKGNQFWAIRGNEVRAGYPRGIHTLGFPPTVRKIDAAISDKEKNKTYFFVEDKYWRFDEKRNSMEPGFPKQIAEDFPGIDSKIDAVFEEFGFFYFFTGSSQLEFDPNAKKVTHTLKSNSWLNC
Chain of Disintegrin and metalloproteinase domain-containing protein 17 (O77636 whole entry, the tested form may be a part): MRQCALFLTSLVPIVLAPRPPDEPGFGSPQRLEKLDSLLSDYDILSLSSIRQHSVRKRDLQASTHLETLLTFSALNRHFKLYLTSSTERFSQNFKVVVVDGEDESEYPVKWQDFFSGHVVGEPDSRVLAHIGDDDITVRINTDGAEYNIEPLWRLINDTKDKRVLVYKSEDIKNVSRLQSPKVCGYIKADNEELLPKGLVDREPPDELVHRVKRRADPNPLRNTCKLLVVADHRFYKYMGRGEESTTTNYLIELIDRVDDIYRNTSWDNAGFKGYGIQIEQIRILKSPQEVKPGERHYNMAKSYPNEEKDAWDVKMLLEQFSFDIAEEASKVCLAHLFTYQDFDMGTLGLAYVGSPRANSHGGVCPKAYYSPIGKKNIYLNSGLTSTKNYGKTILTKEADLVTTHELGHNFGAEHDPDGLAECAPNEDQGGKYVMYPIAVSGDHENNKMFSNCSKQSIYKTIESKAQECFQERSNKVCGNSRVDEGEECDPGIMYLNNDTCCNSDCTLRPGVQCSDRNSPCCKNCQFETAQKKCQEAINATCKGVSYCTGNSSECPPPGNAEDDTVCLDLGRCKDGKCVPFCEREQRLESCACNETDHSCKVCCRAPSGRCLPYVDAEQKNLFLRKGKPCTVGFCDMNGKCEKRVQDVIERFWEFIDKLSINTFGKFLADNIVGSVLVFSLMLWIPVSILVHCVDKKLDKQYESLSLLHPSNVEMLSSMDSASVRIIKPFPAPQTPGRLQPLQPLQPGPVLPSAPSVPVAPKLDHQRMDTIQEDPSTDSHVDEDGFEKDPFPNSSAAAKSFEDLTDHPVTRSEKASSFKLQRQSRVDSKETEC
Chain of Matrix metalloproteinase-16 (P51512 whole entry): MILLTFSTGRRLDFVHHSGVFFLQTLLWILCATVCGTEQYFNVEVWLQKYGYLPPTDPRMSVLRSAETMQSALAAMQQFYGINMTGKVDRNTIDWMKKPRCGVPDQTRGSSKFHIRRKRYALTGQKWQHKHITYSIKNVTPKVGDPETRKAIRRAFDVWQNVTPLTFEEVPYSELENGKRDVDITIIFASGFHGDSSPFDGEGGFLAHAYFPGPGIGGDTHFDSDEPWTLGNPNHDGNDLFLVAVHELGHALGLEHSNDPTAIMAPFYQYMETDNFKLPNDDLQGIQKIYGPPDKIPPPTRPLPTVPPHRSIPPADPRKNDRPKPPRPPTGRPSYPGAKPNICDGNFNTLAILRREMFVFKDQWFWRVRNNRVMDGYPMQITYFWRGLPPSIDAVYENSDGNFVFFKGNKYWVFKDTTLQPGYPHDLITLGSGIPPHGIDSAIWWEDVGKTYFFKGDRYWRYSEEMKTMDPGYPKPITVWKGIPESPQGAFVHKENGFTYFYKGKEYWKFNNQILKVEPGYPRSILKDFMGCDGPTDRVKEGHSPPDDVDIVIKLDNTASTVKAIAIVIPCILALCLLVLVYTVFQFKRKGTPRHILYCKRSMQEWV
Chain of Matrix metalloproteinase-15 (P51511 whole entry): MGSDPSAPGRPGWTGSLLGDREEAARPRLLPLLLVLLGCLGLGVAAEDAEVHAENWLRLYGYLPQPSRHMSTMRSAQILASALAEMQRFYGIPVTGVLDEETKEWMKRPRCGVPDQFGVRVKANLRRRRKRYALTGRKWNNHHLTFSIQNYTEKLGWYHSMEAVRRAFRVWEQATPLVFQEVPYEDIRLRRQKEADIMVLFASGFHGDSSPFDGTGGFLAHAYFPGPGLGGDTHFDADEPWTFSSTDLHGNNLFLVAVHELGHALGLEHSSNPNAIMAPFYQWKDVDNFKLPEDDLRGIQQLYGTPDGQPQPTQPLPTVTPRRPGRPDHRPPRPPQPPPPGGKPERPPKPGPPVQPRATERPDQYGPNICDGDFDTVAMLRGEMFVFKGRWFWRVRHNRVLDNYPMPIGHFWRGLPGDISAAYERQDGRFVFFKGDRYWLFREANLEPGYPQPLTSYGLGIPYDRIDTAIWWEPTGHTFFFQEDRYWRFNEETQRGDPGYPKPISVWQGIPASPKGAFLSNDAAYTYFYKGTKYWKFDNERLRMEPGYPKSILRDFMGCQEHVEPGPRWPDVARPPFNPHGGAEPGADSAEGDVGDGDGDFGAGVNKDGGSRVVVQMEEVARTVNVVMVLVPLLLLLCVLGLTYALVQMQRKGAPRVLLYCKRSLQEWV
Chain of Stromelysin-2 (P09238 whole entry): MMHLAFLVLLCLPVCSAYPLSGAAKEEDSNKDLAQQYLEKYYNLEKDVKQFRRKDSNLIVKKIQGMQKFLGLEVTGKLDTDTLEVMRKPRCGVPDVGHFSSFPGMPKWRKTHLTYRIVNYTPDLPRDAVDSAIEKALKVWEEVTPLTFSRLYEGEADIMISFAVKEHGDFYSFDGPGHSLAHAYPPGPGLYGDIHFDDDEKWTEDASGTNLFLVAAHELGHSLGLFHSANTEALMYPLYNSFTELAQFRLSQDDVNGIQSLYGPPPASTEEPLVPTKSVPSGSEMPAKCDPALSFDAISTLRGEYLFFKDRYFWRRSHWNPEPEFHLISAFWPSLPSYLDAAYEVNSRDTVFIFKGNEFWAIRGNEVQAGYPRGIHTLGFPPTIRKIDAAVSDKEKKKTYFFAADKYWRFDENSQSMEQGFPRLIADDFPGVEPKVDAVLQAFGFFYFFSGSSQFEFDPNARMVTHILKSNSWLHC

| SMILES | Ki [1] [µM] | Ki [2] [µM] | IC50 [3] [µM] | IC50 [4] [µM] | Ki [5] [µM] | Papp [6] [×10⁻⁶ cm/s] | clearance [7] [mL/min/kg] | bioavailability [8] [%] | Ki [9] [µM] | IC50 [10] [µM] | Ki [11] [µM] | Ki [12] [µM] | Ki [13] [µM] | Ki [14] [µM] | Ki [15] [µM] | Ki [16] [µM] |
| --- | --- | --- | --- | --- | --- | --- | --- | --- | --- | --- | --- | --- | --- | --- | --- | --- |
| CSc1nc2ccccc2n1Cc1ccc([C@]2(N)CCN([C@H](CC(C)C)C(=O)NO)C2=O)cc1 | 0.302 | 0.934 | 0.0062 | 0.316 | > 4.95 | – | – | – | – | – | – | – | – | – | – | – |
| Cc1nc2ccccc2n1Cc1ccc(C(=O)N[C@@H]2CNC[C@@H]2C(=O)NO)cc1 | > 2.13 | > 2.13 | 0.0026 | 0.056 | > 2.13 | 0.1 | – | – | – | – | – | – | – | – | – | – |
| CC(C)c1nc2ccccc2n1Cc1ccc(C(=O)N[C@@H]2CNC[C@@H]2C(=O)NO)cc1 | > 2.13 | > 2.13 | 0.0016 | 0.064 | > 2.13 | 0.1 | – | – | – | – | – | – | – | – | – | – |
| O=C(N[C@@H]1CCC[C@@H]1C(=O)NO)c1ccc(Cn2c(C3CC3)nc3ccccc32)cc1 | > 3.33 | > 2.13 | 0.0027 | 0.054 | > 4.95 | 2 | 25 | 22 | – | – | – | – | – | – | – | – |
| C#CCN1C[C@H](C(=O)NO)[C@H](NC(=O)c2ccc(Cn3c(C(C)C)nc4ccccc43)cc2)C1 | > 3.33 | > 2.13 | 0.0018 | 0.137 | > 4.95 | 0.1 | 155 | 3 | – | – | – | – | – | – | – | – |
| C#CCN1C[C@H](C(=O)NO)[C@H](NC(=O)c2ccc(Cn3c(C(C)(C)C)nc4ccccc43)cc2)C1 | > 3.33 | > 2.13 | 0.0023 | 0.317 | > 4.95 | 0.4 | 113 | 8 | – | – | – | – | – | – | – | – |
| O=C(N[C@@H]1C[C@@]2(CCCO2)C[C@@H]1C(=O)NO)c1ccc(Cn2c(C3CC3)nc3ccccc32)cc1 | > 3.33 | > 2.13 | 0.0013 | 0.042 | > 4.95 | 0.1 | 23.3 | 14 | – | – | – | – | – | – | – | – |
| CC(C)(F)c1nc2ccccc2n1Cc1ccc(C(=O)N[C@@H]2C[C@@]3(CCCO3)C[C@@H]2C(=O)NO)cc1 | > 3.33 | > 2.13 | < 0.001 | 0.14 | > 4.95 | 2.4 | 40 | 33 | – | – | – | – | – | – | – | – |
| CC(C)(F)c1nc2ccccc2n1Cc1ccc(C(=O)N[C@@H]2CCOC[C@@H]2C(=O)NO)cc1 | > 3.33 | > 2.13 | 0.0022 | 0.153 | > 4.95 | 0.3 | 31.7 | 36 | – | – | – | – | – | – | – | – |
| CC(F)(F)c1nc2ccccc2n1Cc1ccc(C(=O)N[C@@H]2CCOC[C@@H]2C(=O)NO)cc1 | > 3.33 | > 2.13 | 0.0026 | 0.188 | > 4.95 | 0.7 | 20 | 55 | – | – | – | – | – | – | – | – |
| O=C(N[C@@H]1COC[C@@H]1C(=O)NO)c1ccc(Cn2c(C(F)(F)F)nc3ccccc32)cc1 | > 3.33 | > 2.13 | 0.001 | 0.102 | > 4.95 | 0.1 | 53.3 | 20 | – | – | – | – | – | – | – | – |
| CSc1nc2ccccc2n1Cc1ccc(C(=O)N[C@@H]2CNC[C@@H]2C(=O)NO)cc1 | > 2.13 | > 2.13 | 0.0016 | 0.034 | > 2.13 | 0.2 | – | – | – | – | – | – | – | – | – | – |
| CSc1nc2ccccc2n1Cc1ccc(C(=O)N[C@@H]2CN(C(=O)OC(C)(C)C)C[C@@H]2C(=O)NO)cc1 | > 2.13 | > 2.13 | < 0.001 | 0.062 | > 2.13 | 0.2 | – | – | > 5.45 | > 10 | > 4.5 | > 5.29 | 4.08 | > 5.03 | > 7.09 | – |
| Cc1nc2ccccc2n1Cc1ccc(C(=O)N[C@@H]2CN(C(=O)OC(C)(C)C)C[C@@H]2C(=O)NO)cc1 | > 2.13 | > 2.13 | 0.001 | 0.092 | > 2.13 | 0.1 | – | – | > 5.55 | 1.6 | 2.61 | > 5.29 | 5.86 | > 5.03 | > 7.09 | – |
| CC(C)c1nc2ccccc2n1Cc1ccc(C(=O)N[C@@H]2CCOC[C@@H]2C(=O)NO)cc1 | > 3.33 | > 2.13 | 0.0016 | 0.105 | > 4.95 | 0.5 | 63.3 | 8 | – | – | – | – | – | – | – | – |
| CC(C)c1nc2ccccc2n1Cc1ccc(C(=O)N[C@@H]2C[C@@]3(CCCO3)C[C@@H]2C(=O)NO)cc1 | > 3.33 | > 2.13 | 0.0011 | 0.069 | > 4.95 | 0.1 | 115 | 22 | – | – | – | – | – | – | – | – |
| CC(C)c1nc2ccccc2n1Cc1ccc(C(=O)N[C@@H]2CCC[C@@H]2C(=O)NO)cc1 | > 3.33 | > 2.13 | 0.001 | 0.065 | > 4.95 | 0.1 | 50 | 8 | – | – | – | – | – | – | – | – |
| CC(C)(C)c1nc2ccccc2n1Cc1ccc(C(=O)N[C@@H]2C[C@@]3(CCCO3)C[C@@H]2C(=O)NO)cc1 | > 3.33 | > 2.13 | 0.002 | 0.252 | > 4.95 | 1.4 | 48.3 | 29 | – | – | – | – | – | – | – | – |
| CC(C)c1nc2ccccc2n1Cc1ccc(C(=O)N[C@@H]2CN(C(=O)OC(C)(C)C)C[C@@H]2C(=O)NO)cc1 | > 2.13 | > 2.13 | 0.001 | 0.07 | > 2.13 | 0.2 | – | – | > 5.55 | 4.6 | 3.92 | > 5.29 | 3.5 | > 5.03 | > 7.09 | > 3.06 |

Source: ChEMBL document CHEMBL1141492, “Potent, exceptionally selective, orally bioavailable inhibitors of TNF-alpha Converting Enzyme (TACE): novel 2-substituted-1H-benzo[d]imidazol-1-yl)methyl)benzamide P1' substituents” (Bioorg Med Chem Lett, 2008)
